The test relates to Cicer arietinum. Put plainly: Antimitotic activity against chick pea seeds assessed as inhibition of germinating root growth after 7 days. It counts as functional, organism-based. To be noted: 168 h. A digest of the protocol: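 Seeds germinated in Petri dishes on filter paper for 7 days, with the paper moistened every 24 h with drug solution. One dish held DMSO as control and one held cisplatin as the standard. Radicle length was measured in cm on day 7, and percent growth inhibition was calculated against the mean of the DMSO-treated control.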

In the case of `O=C(CC(SC(=S)N1CCOCC1)c1ccccc1)c1ccccc1` (stereo not drawn), the IC50 (as a rule, the concentration that inhibits the measured activity by half) is 1650 nM.

With `O=C(CC(SC(=S)N1CCCC1)c1ccccc1)c1ccccc1` (stereo not drawn), the IC50 came out at 1670 nM.

Turning to `O=C(CC(SC(=S)N1CCCCC1)c1ccccc1)c1ccccc1` (stereo not drawn), the IC50 was 1850 nM.

`CN(C)C(=S)SCc1nc2ccccc2[nH]1`: the 50% inhibitory concentration (IC50) was 2120 nM.

In the case of `CCN(CC)C(=S)SC(CC(=O)c1ccccc1)c1ccccc1` (stereo not drawn), the IC50 was 1840 nM.

Turning to `S=C(SCc1nc2ccccc2[nH]1)N1CCCC1`, the 50% inhibitory concentration (IC50) came out at 1800 nM.

For the compound `CCN(CC)C(=S)SCc1nc2ccccc2[nH]1`, the half-maximal inhibitory concentration (IC50) turned out to be 1860 nM.

For `CCCNC(=S)SCc1nc2ccccc2[nH]1`, the IC50 worked out at 2290 nM.

With `O=C(CC(SC(=S)Nc1nc2ccccc2s1)c1ccccc1)c1ccccc1` (stereo not drawn), the 50% inhibitory concentration (IC50) was 1520 nM.

For `S=C(SCc1nc2ccccc2[nH]1)N1CCCCC1`, the IC50 stood at 1660 nM.

For the compound `S=C(SCc1nc2ccccc2[nH]1)N1CCOCC1`, the 50% inhibitory concentration (IC50) worked out at 1890 nM.

`CCCCNC(=S)SCc1nc2ccccc2[nH]1`: the IC50 came out at 2110 nM.

For the compound `CN(C)C(=S)SC(CC(=O)c1ccccc1)c1ccccc1` (stereo not drawn), the concentration for half-maximal inhibition (IC50) came to 2430 nM.

Values taken from ChEMBL document CHEMBL2016520, “Design, synthesis, molecular docking and biological evaluation of new dithiocarbamates substituted benzimidazole and chalcones as possible chemotherapeutic agents” (Bioorg Med Chem Lett, 2012).
